What was measured:
[1] = Kinetic solubility of the compound in aqueous PBS buffer at H 7.4/2.5% DMSO incubated for 1 hr by nephelometry; type: physicochemical; details: aqueous PBS buffer with 2.5% DMSO, pH 7.4, read-out: Kinetic_solubility
Method in brief: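 Compound from a 20 mM DMSO stock was diluted into PBS pH 7.4 at a constant 2.5% DMSO, then two-fold serially diluted in quadruplicate, with extra intermediate concentrations. Plates were shaken 2 min, held 1 h at 37 °C and shaken 3 min before nephelometry. Blank-subtracted scattering onset defined kinetic solubility.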

[2] = Thermodynamic solubility of the compound in aqueous PBS buffer at pH 7.4 incubated for 72 hrs by shake flask method based UV-Vis absorption spectroscopy; type: physicochemical; details: read-out: Therm_solubility
Method in brief: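 Shake-flask method: 3–5 mg compound in 5 mL PBS pH 7.4 was agitated 72 h, with excess solid checked at 24 and 48 h. The solution was then filtered and the filtrate quantified by UV-Vis standard addition with Beer–Lambert. ε came from five-concentration methanol calibrations at λmax, fitted by linear least squares.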

MT4 = assay: Cytotoxicity against human MT-4 cells assessed as inhibition of cell viability incubated for 48 hrs by MTS/PES assay; type: cell-based; details: mt4, 48 h
Method in brief: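 Cytotoxicity: 10^4 MT-4 cells/well in DMEM with 10% FBS and 10 mM HEPES were exposed to compounds 48 h at 37 °C. CC50 was derived from the drop in viability measured by MTS/PES.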

[3] = biological target: T-cell surface glycoprotein CD4 (Homo sapiens, UniProt P01730); assay: Binding affinity to signal peptide of human CD4-YFP expressed in CHO-K1 cells assessed down-modulation of CD4 surface expression incubated for 24 hrs by flow cytometry; type: cell-based
Method in brief: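 CHO cells stably expressing human CD4 C-terminally fused to YFP were exposed 24 h at 37 °C to 1:5 serial dilutions, washed, fixed in 1% formaldehyde and analysed by flow cytometry (488 nm laser). YFP MFI, minus non-transfected background, was expressed as % of untreated controls. IC50 is the concentration giving 50% down-modulation. Mean ± SD, n = 3.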

[4] = system: Human immunodeficiency virus 1; assay: Antiviral activity against HIV-1 NL4-3 infected in human MT-4 cells assessed as inhibition of viral replication by measuring inhibition of cell viability preincubated with cells for 15 mins followed by viral infection and measured after 4 days by MTS/PES assay; type: functional, organism-based; details: Human immunodeficiency virus 1, NL4-3, MT4
Method in brief: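 HIV-1 NL4.3 (30 pg/well) was then added at 37 °C. After 4 days, viability was read by MTS/PES (absorbance 490 and 700 nm) and the IC50 for viral replication was calculated. Mean ± SD, n = 2 or 3.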

[5] = system: CD4 (surface expression down-modulation); assay: Therapeutic index, ratio of CC50 for human MT-4 cells to IC50 for human CD4-YFP expressed in CHO-K1 cells assessed down-modulation of CD4 surface expression incubated for 24 hrs by flow cytometry; type: toxicity, cell-based; details: read-out: Ratio CC50/IC50

solubility kinetic at 1 h [1] | solubility thermodynamic at 72 h [2] | IC50 [3] | SMILES | CC50 (MT4) | IC50 [4] | selectivity ratio at 24 h [5]
43 µM | 11 µM | 330 nM | C=C1CN(S(=O)(=O)c2ccc(C)cc2)CCCN(Cc2ccccc2)CCCN(S(=O)(=O)c2ccc(C)cc2)C1.Cl [CYCLOTRIAZADISULFONAMIDE HYDROCHLORIDE] | > 100000 nM | 1680 nM | 
 |  | 220 nM | C=C1CN(S(=O)(=O)c2ccc(N(C)C)cc2)CCc2cc(CC)cc(n2)CCN(S(=O)(=O)c2ccc(N(C)C)cc2)C1 | > 100000 nM | 1100 nM | 
61 µM |  | 740 nM | C=C1CN(S(=O)(=O)c2ccc(C)cc2)CCc2cc(-c3ccccc3)cc(n2)CCN(S(=O)(=O)c2ccc(C)cc2)C1.Cl | > 100000 nM | 2470 nM | 
64 µM | 28 µM | 1880 nM | C=C1CN(S(=O)(=O)c2ccc(C)cc2)CCc2cc(OC)cc(n2)CCN(S(=O)(=O)c2ccc(C)cc2)C1.Cl | > 100000 nM | 12600 nM | 
 |  | 860 nM | C=C1CN(S(=O)(=O)c2ccc(C)cc2)CCc2cc(CC)cc(n2)CCN(S(=O)(=O)c2ccc(C)cc2)C1 | > 100000 nM | 3400 nM | 
 |  | 2810 nM | C=C1CN(S(=O)(=O)c2ccc(C)cc2)CCc2cccc(n2)CCN(S(=O)(=O)c2ccc(C)cc2)C1 | > 100000 nM | > 50000 nM | 
 | 20 µM | 950 nM | C=C1CN(S(=O)(=O)c2ccc(C)cc2)CCc2cc(C(C)(C)C)cc(n2)CCN(S(=O)(=O)c2ccc(C)cc2)C1.Cl | > 100000 nM | 2700 nM | 
 | 27 µM | 9300 nM | Br.C=C1CN(S(=O)(=O)c2ccc(C)cc2)CCc2cc(O)cc(n2)CCN(S(=O)(=O)c2ccc(C)cc2)C1 | > 100000 nM | > 50000 nM | 
65 µM |  | 130 nM | C=C1CN(S(=O)(=O)c2ccc(C)cc2)CCc2cc(OCC3CCCCC3)cc(n2)CCN(S(=O)(=O)c2ccc(C)cc2)C1.Cl | > 100000 nM | 930 nM | 
 |  | 540 nM | C=C1CN(S(=O)(=O)c2ccc(C)cc2)CCc2cc(CCCC)cc(n2)CCN(S(=O)(=O)c2ccc(C)cc2)C1 | 65800 nM | 2410 nM | > 100
54 µM |  | 1500 nM | C=C1CN(S(=O)(=O)c2ccc(C)cc2)CCc2cc(OCC)cc(n2)CCN(S(=O)(=O)c2ccc(C)cc2)C1.Cl | > 100000 nM | 10400 nM | 
 | 29 µM | 660 nM | C=C1CN(S(=O)(=O)c2ccc(C)cc2)CCc2cc(CC(C)C)cc(n2)CCN(S(=O)(=O)c2ccc(C)cc2)C1.Cl | 87900 nM | 2300 nM | > 100
 |  | 1670 nM | C=C1CN(S(=O)(=O)c2ccc(C)cc2)CCc2cc(C)cc(n2)CCN(S(=O)(=O)c2ccc(C)cc2)C1 | > 100000 nM | > 50000 nM | 
 | 18 µM | 830 nM | C=C1CN(S(=O)(=O)c2ccc(C)cc2)CCc2cc(CCC)cc(n2)CCN(S(=O)(=O)c2ccc(C)cc2)C1.Cl | > 100000 nM | 2810 nM | 
 |  | 420 nM | C=C1CN(S(=O)(=O)c2ccc(C)cc2)CCc2cc(OCc3ccccc3)cc(n2)CCN(S(=O)(=O)c2ccc(C)cc2)C1 | > 100000 nM | 2180 nM | 
